Laboratory results: PMC6403082 (International Journal of Neuropsychopharmacology, 2018)
Read-outs that look alike come from different tables or passages of the source. Peptide text beside a SMILES is read from it.

Key:
[1] = test system: NMDAR in rat primary cortical neurons; assay: Intracellular Ca2+ influx; type: cell-based; conditions: for EC50: rat primary cortical neurons; for Effect on 10 μM NMDA-induced calcium response: 300 μM 7-CK or 10 μM MDL
NMDA, polyamine = assay: Radioligand displacement, NMDA polyamine site; type: binding; conditions: 30 μM test compound
NMDA, glutamate = assay: Radioligand displacement, NMDA glutamate site; type: binding; conditions: 30 μM test compound
NMDA, glycine = NMDA, glycine (Homo sapiens, UniProt Q05586); assay: Radioligand displacement, NMDA glycine site; type: binding; conditions: 30 μM test compound
NMDA, PCP = assay: Radioligand displacement, NMDA PCP site; type: binding; conditions: 30 μM test compound
NMDA, MK-801 = assay: Radioligand displacement, NMDA MK-801 site; type: binding; conditions: 30 μM test compound; inhibition >50% considered meaningful
[2] = biological target: mutant NR1-NR2B receptors (NR1 F484A/T518L) (Homo sapiens, UniProt Q05586+Q13224, F484A/T518L); assay: [3H] MK-801 binding at glycine-site mutant NR1-NR2B; type: biochemical; conditions: NR1 F484A/T518L loss-of-function glycine-site mutant vs wild-type NR1-NR2B
Chain of mutant NR1-NR2B receptors (NR1 F484A/T518L) (Q13224 27-1484, other chains not shown): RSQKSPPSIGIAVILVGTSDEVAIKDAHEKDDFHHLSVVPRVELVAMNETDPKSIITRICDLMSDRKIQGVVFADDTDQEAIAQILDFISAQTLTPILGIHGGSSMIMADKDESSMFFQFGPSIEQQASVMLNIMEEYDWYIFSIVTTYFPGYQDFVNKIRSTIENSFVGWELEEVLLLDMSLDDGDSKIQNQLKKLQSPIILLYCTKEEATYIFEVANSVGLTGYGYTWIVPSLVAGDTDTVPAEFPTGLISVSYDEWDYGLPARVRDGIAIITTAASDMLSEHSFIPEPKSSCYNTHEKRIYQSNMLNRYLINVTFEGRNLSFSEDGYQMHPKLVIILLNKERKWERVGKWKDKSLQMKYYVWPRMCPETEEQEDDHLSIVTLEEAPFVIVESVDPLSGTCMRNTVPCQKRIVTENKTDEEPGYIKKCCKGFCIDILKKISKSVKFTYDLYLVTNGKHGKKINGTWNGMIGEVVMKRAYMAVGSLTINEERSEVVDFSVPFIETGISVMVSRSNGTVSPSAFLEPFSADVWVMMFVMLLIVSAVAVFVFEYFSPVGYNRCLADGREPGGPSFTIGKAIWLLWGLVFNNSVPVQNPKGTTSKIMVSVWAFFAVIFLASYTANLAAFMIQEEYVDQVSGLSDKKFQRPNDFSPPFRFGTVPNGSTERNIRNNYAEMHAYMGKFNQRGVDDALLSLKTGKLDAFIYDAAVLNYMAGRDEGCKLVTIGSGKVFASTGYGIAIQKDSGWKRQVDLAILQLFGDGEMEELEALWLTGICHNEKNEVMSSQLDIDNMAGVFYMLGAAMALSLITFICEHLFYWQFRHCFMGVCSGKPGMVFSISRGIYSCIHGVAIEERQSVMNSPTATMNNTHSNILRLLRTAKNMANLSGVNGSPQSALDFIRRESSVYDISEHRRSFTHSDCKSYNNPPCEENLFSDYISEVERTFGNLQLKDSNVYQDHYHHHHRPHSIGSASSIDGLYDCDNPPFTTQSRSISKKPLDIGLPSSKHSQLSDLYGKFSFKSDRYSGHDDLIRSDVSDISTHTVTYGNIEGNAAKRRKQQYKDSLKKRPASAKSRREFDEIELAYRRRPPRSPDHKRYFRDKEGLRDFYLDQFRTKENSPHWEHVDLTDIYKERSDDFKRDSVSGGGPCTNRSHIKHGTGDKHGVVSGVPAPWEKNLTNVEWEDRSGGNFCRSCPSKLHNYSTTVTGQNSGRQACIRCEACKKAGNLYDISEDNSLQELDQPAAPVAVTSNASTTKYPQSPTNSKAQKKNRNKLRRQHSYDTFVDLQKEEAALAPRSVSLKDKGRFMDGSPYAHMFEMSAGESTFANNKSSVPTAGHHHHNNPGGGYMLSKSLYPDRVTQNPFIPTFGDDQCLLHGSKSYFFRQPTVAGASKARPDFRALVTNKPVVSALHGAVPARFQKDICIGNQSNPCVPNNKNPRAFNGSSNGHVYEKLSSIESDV
Outline: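 Crude membranes from transiently transfected HEK cells (NR1-NR2B, wild-type or NR1 F484A/T518L glycine-site mutant), washed in 10 mM Tris·acetate pH 7.4, homogenised, pelleted at 51 500 × g, all at 4°C. […] Then […] [3H] MK-801 (22.5 Ci/mmol) added for 15 min (nonequilibrium), and filtered. n = 18, 2-tailed t test.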

[3] = mPFC microdialysis of rapastinel; type: in vivo; conditions: rat, sc
Outline: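 Freely moving rats had guide cannulae implanted in mPFC (AP +3.2, L +0.5, V −1.5 mm from bregma/dura). After 7 days of recovery, a probe was inserted (3-mm membrane, 50 kDa cutoff) and perfused with aCSF at 1 μL/min (148 NaCl, 4 KCl, 0.8 MgCl2, 1.4 CaCl2, 1.2 Na2HPO4, 0.3 NaH2PO4 mM; pH 7.2). Test compound was given s.c. in sterile saline.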

[4] = biological target: mutant NR2B (R393E) NMDAR in HEK293 cells (Homo sapiens, UniProt Q05586+Q13224, R393E); assay: Intracellular calcium response in HEK cells, NR2B R393E; type: cell-based
Chain of mutant NR2B (R393E) NMDAR in HEK293 cells (Q13224 27-1484 R393E, other chains not shown): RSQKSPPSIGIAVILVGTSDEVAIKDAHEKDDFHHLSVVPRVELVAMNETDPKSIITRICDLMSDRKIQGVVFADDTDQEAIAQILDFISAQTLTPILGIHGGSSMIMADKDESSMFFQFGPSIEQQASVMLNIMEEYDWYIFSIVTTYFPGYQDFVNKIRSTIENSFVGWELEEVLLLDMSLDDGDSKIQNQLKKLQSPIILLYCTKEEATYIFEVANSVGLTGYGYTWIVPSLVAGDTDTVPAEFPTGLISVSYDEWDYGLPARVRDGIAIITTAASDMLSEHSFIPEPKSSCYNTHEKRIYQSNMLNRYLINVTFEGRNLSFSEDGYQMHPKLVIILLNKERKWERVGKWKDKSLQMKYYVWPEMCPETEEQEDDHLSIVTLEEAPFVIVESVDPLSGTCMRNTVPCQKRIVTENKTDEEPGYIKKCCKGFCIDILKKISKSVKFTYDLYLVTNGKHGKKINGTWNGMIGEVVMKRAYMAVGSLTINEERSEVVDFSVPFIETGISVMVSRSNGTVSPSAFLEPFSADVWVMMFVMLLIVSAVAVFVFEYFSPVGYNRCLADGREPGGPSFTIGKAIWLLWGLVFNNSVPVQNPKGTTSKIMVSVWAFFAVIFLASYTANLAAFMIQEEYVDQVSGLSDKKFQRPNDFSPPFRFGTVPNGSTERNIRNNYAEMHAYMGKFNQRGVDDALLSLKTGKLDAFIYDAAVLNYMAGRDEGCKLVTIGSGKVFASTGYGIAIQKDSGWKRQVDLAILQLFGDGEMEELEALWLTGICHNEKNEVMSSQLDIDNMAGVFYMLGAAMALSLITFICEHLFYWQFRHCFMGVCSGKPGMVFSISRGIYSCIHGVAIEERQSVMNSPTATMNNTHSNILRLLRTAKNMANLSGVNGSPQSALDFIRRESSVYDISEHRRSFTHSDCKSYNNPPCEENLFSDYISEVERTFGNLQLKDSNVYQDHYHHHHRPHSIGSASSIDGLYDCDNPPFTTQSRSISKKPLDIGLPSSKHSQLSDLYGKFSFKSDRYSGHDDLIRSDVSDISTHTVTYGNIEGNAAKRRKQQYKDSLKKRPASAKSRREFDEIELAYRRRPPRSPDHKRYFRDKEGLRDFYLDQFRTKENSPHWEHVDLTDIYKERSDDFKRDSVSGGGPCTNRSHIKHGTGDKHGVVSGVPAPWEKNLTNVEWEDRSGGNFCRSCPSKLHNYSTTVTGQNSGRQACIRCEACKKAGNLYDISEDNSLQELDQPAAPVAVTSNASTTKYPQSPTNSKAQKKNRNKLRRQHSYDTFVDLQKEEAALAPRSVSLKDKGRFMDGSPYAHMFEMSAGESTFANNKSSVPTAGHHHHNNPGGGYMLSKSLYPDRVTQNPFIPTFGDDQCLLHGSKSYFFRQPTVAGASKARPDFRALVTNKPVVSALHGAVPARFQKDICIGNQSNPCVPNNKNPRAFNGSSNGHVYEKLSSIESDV

[5] = test system: NMDAR current in rat cortical slices; conditions: 100 μM 7-CK; ref Kemp et al., 1988; cited from earlier work

SMILES: N[C@H](CO)C(=O)O [D-serine]
- EC50 ([1]; read-out: EC50, [Ca2+]i mobilization (D-serine)): 0.29 µM

SMILES: N[C@H](CCCP(=O)(O)O)C(=O)O [(2R)-amino-5-phosphonopentanoate]
- Effect on calcium response to NMDA + rapastinel + 7-CK ([1]; 100 μM co-infused): inhibited the calcium response

SMILES: CN[C@@]1(c2ccccc2Cl)CCCCC1=O [R-ketamine]
- NMDA, polyamine (%) radioligand displacement (NMDA, polyamine): 1%
- NMDA, glutamate (%) radioligand displacement (NMDA, glutamate): 6%
- NMDA, glycine (%) radioligand displacement (NMDA, glycine): −5%
- NMDA, PCP (%) radioligand displacement (NMDA, PCP): 88%
- NMDA, MK-801(%) radioligand displacement (NMDA, MK-801): 89%

SMILES: NCC(=O)O [Glycine, glycine]
- Enhancement of [3H] MK-801 binding at mutant receptors [2]: failed to enhance

SMILES: C[C@@H](O)[C@H](N)C(=O)N1CCC[C@H]1C(=O)N1CCC[C@H]1C(=O)N[C@H](C(N)=O)[C@@H](C)O [Rapastinel] (H-TPPT-NH2)
- level at time molar ([3]; brain (mPFC) microdialysate, 10 mg/kg): ~0.03 µM
- Tmax ([3]; in vivo): ~20 min
- half-life ([3]; in vivo): ~20 min

SMILES: O=C(O)/C(=C/c1c(C(=O)O)[nH]c2cc(Cl)cc(Cl)c12)c1ccccc1 [MDL]
- Block of NMDAR activation by 10 μM NMDA and 100 μM D-serine ([1]; 10 μM MDL, n = 5): −98.5 ± 0.2%
- Effect on 10 μM NMDA-induced calcium response [1]: completely abolished

SMILES: CN[C@]1(c2ccccc2Cl)CCCCC1=O [S-ketamine]
- NMDA, polyamine (%) radioligand displacement (NMDA, polyamine): −17%
- NMDA, glutamate (%) radioligand displacement (NMDA, glutamate): −6%
- NMDA, glycine (%) radioligand displacement (NMDA, glycine): 0%
- NMDA, PCP (%) radioligand displacement (NMDA, PCP): 84%
- NMDA, MK-801(%) radioligand displacement (NMDA, MK-801): 98%
- IC50 ([1]; read-out: IC50, inhibition of NMDAR-mediated [Ca2+]i accumulation): ~1 µM

SMILES: N[C@@H](CCC(=O)O)C(=O)O [glutamate]
- Receptor activation, % of 1 μM glutamate, mutated NR2B (R393E) [4]: 22.6 ± 1.2%

SMILES: O=C(O)c1cc(O)c2ccc(Cl)cc2n1 [7-CK, 7-chlorokynurenic acid]
- Effect on NMDAR current in rat cortical slices [5]: completely blocked
- Effect on 10 μM NMDA-induced calcium response [1]: completely abolished

SMILES: CN[C@H](CC(=O)O)C(=O)O [NMDA, N-methyl-D-aspartate]
- EC50 ([1]; read-out: EC50, [Ca2+]i mobilization (NMDA)): 2.8 µM

SMILES: CNC1(c2ccccc2Cl)CCCCC1=O (racemic) [(R,S)-ketamine]
- NMDA, polyamine (%) radioligand displacement (NMDA, polyamine): −16%
- NMDA, glutamate (%) radioligand displacement (NMDA, glutamate): −5%
- NMDA, glycine (%) radioligand displacement (NMDA, glycine): 17%
- NMDA, PCP (%) radioligand displacement (NMDA, PCP): 94%
- NMDA, MK-801(%) radioligand displacement (NMDA, MK-801): 96%
